Hits are enriched below; roughly 1.9% of the tested compounds scored in any of these assays.
NS3 helicase inh = inhibitors of HCV NS3 helicase, primary screen, biochemical, Cy5 molecular beacon fluorescence; Hepatitis C virus NS3 helicase; inhibition, % at 10.9 µM; NS3 helicase DNA unwinding; hit rate 0.56% among 290,000;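 active means inhibition above the mean of all tested compounds plus 3 SD, set per campaign, cut at about 35% in these data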
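assay system = NS3 helicase fragment of HCV | buffer or medium = MOPS pH 6.5, MgCl2, DTT, Tween20, BSA | timing = 60 min unwinding reaction at 25 °C after ATP addition | signal = Cy5 beacon fluorescence read at start and 1 h | read-out basis = % inhibition of unwinding | control set = low DMSO, high thioflavine S at 110 µM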
GPR7 antag = GPR7 receptor antagonists, primary screen, cell-based, fluorescence, single concentration; Neuropeptides B/W receptor type 1 (Homo sapiens), P48145; inhibition, % at 4.4 µM; GPR7-expressing cells, fluorescence antagonist assay; hit rate 1.1% among 290,000; in the data active means inhibition above about 16%, passing the limit was not always enough;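 further: cells stimulated with the agonist NPW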
Target sequence (P48145 whole entry, looked up): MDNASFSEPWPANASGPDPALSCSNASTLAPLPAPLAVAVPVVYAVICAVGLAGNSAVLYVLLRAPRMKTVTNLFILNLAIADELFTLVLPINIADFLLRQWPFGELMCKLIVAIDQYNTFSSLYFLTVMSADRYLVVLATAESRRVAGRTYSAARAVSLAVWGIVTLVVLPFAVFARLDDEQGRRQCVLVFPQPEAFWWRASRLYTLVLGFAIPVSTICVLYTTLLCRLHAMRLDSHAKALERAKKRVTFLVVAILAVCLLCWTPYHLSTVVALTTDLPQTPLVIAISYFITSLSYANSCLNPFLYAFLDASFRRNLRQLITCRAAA
HCV core dimer = inhibitors of HCV core protein dimerization, primary screen, biochemical, TR-FRET, high-throughput; TR-FRET GST/Flag-core106 dimerization, 1536-well; inhibition, % at 5 µM; hit rate 0.33% among 300,000; AID 1899, 2009;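 active means inhibition above the mean of all tested compounds plus 3 SD, set per screening campaign, cut at about 45% in these data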
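Material: GST/Flag-tagged HCV core106 proteins. Incubation: 4 h, 22.5 °C incubation. Read-out basis: inhibition (%) from 671 over 617 nm ratio. Measured by: TR-FRET, excitation 340 nm, emission 617 and 671 nm.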
DNA FID counter = compounds displacing fluorescent DNA intercalator, primary screen, artefact control for HCV NS3 helicase inhibitor project, biochemical, FID fluorescence; DNA fluorescent intercalator displacement; inhibition, % at 7.9 µM; hit rate 0.17% among 290,000; AID 1845, 2009; in the data active means inhibition above about 37%;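 further: higher means more ethidium bromide displaced from hairpin DNA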
pCIP destab = p/CIP-EGFP fusion destabilizers, primary screen, fluorescence, F442A cells; Q05BA5; 16 h; decrease of EGFP signal, % at 10 µM; hit rate 0.01% among 290,000;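 active means EGFP signal decrease of at least 30% at 10 µM or well 3 SD below plate mean, unless failing retest; inactive means the rest, including hits failing retest or dose response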
GPR7 antag conf = GPR7 receptor antagonists, confirmation, cell-based, fluorescence, single concentration. shares compounds with GPR7 antag. GPR7-expressing cells, calcium fluorescence antagonist mode. inhibition, % at 4.4 µM. hit rate 52% among 2,400. AID 1952, 2009; in the data active means inhibition above about 24%;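 further: stimulated with the GPR7 agonist NPW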
MCHR1 antag = MCHR1 antagonists in cells, counter-screen for GPR7 antagonist project, cell-based, fluorescence, human. shares compounds with GPR7 antag. MCHR1-expressing cells, fluorescence antagonist assay. inhibition, % at 4.4 µM. hit rate 62% among 2,400. AID 2148, 2009; in the data active means inhibition above about 22%
Hits are given with their value.

`CN(C)CCCN(C(=O)c1ccc(S(=O)(=O)N(C)C2CCCCC2)cc1)c1nc2ccc(Br)cc2s1` gave NS3 helicase inh inactive, GPR7 antag 22, HCV core dimer inactive, DNA FID counter inactive, pCIP destab inactive, GPR7 antag conf 50 and MCHR1 antag 55.
Cc1ccc(NC(=O)COC(=O)c2ccccc2Nc2ccccc2)cc1 was read as NS3 helicase inh inactive, GPR7 antag inactive, HCV core dimer inactive, DNA FID counter inactive and pCIP destab inactive.
For Cc1cc(C)nc(/N=C(\N)Nc2cccc(OCc3ccccc3)c2)n1 the results were NS3 helicase inh inactive, GPR7 antag 97, HCV core dimer inactive, DNA FID counter inactive, pCIP destab inactive, GPR7 antag conf 91 and MCHR1 antag 105.
`O=C1C(=O)N(CCS(=O)(=O)c2ccccc2)c2ccc(F)cc21` gave NS3 helicase inh inactive, GPR7 antag inactive, HCV core dimer inactive, DNA FID counter inactive and pCIP destab inactive.
`CCCCc1noc2c1/C(=N\O)CC(c1ccccc1)C2` (configuration not stated) gave NS3 helicase inh inactive, GPR7 antag 41, HCV core dimer inactive, DNA FID counter inactive, pCIP destab inactive, GPR7 antag conf 36 and MCHR1 antag 23.
For O=C(CC1S/C(=N/N=C/c2c[nH]c3ccc(OCc4ccccc4)cc23)NC1=O)Nc1ccccc1 (configuration not stated) the results were NS3 helicase inh inactive, GPR7 antag inactive, HCV core dimer inactive, DNA FID counter inactive and pCIP destab inactive.
C=CCn1c(SCCCCCC)nc(O)cc1=O was read as NS3 helicase inh inactive, GPR7 antag inactive, HCV core dimer inactive, DNA FID counter inactive and pCIP destab inactive.
For COc1cc(/C=C/C(=O)O)cc(S(=O)(=O)NCCCC(=O)O)c1OC the results were NS3 helicase inh inactive, GPR7 antag inactive, HCV core dimer inactive, DNA FID counter inactive and pCIP destab inactive.
`COc1ccc(F)cc1C(=O)C1CCCN(Cc2cn(C)c3ccccc23)C1` (configuration not stated) gave NS3 helicase inh inactive, GPR7 antag 24, HCV core dimer inactive, DNA FID counter inactive, pCIP destab inactive, GPR7 antag conf 33 and MCHR1 antag 30.
Cc1cc(C)nc(/N=C(\N)Nc2ccc(CC(=O)OC(C)C)cc2)n1 was read as NS3 helicase inh inactive, GPR7 antag 97, HCV core dimer inactive, DNA FID counter inactive, pCIP destab inactive, GPR7 antag conf 95 and MCHR1 antag 97.
Screening CC(=O)c1ccc(NC(=S)Nc2ccc(Br)c(Cl)c2)cc1 returned NS3 helicase inh inactive, GPR7 antag inactive, HCV core dimer inactive, DNA FID counter inactive and pCIP destab inactive.
Screening COc1cc(OC)cc(C(=O)N[C@H](C(=O)NCc2cccs2)C(C)C)c1 returned NS3 helicase inh inactive, GPR7 antag inactive, HCV core dimer inactive, DNA FID counter inactive and pCIP destab inactive.
Screening O=c1cc(-c2ccccc2)nc2cc(-c3ccc(F)cc3)[nH]n12 returned HCV core dimer inactive.
`CSc1cccc(NC(=O)Nc2nc3c(C)cccc3s2)c1` gave NS3 helicase inh inactive, GPR7 antag inactive, HCV core dimer inactive, DNA FID counter inactive, pCIP destab inactive, GPR7 antag conf 33 and MCHR1 antag 76.
`Clc1ccc(-c2noc(CSc3nnc(Cc4cccs4)n3-c3ccccc3)n2)cc1` gave NS3 helicase inh inactive, GPR7 antag 28, HCV core dimer inactive, DNA FID counter inactive, pCIP destab inactive, GPR7 antag conf inactive and MCHR1 antag 42.
Screening CC[C@@H](C)[C@H](CNC)NC[C@@H](Cc1cccc2ccccc12)NCCc1cccc(C(F)(F)F)c1 returned NS3 helicase inh inactive, GPR7 antag inactive, HCV core dimer inactive, DNA FID counter inactive and pCIP destab inactive.
For Cc1ccc(CSc2nnc(-c3cccc(S(=O)(=O)N4CCOCC4)c3)n2CC(C)C)cc1 the results were NS3 helicase inh inactive, GPR7 antag 35, HCV core dimer inactive, DNA FID counter inactive, pCIP destab inactive, GPR7 antag conf inactive and MCHR1 antag 25.
For COc1ccccc1OCC(O)Cn1c(=N)n(Cc2ccccc2)c2ccccc21 (configuration not stated) the results were NS3 helicase inh inactive, GPR7 antag 25, HCV core dimer inactive, DNA FID counter inactive, pCIP destab inactive, GPR7 antag conf 29 and MCHR1 antag 35.
For CC1Cc2cc(S(=O)(=O)N3CCCC(C(=O)N4CCCCC4)C3)ccc2N1C(=O)C1CC1 (configuration not stated) the results were NS3 helicase inh inactive, GPR7 antag 27.9, HCV core dimer inactive, DNA FID counter inactive, pCIP destab inactive, GPR7 antag conf inactive and MCHR1 antag 24.0.
COCc1cc(=O)n2[nH]c(-c3ccco3)cc2n1 was read as NS3 helicase inh inactive, GPR7 antag inactive, HCV core dimer inactive, DNA FID counter inactive and pCIP destab inactive.
Screening CCSc1nccc(-c2nn(-c3ccc(C)cc3)ccc2=O)n1 returned NS3 helicase inh inactive, GPR7 antag 23, HCV core dimer inactive, DNA FID counter inactive, pCIP destab inactive, GPR7 antag conf inactive and MCHR1 antag 25.
CNC(=O)Nc1cccc(C(F)(F)F)c1 was read as NS3 helicase inh inactive, GPR7 antag inactive, HCV core dimer inactive, DNA FID counter inactive and pCIP destab inactive.
Screening CC1=C(C(N)=O)S(=O)(=O)c2ccccc21 returned NS3 helicase inh inactive, GPR7 antag inactive, HCV core dimer inactive, DNA FID counter inactive and pCIP destab inactive.
For CCN(CC(=O)Nc1cc(Cl)ccc1C)c1ncnc2sc(C)c(C)c12 the results were NS3 helicase inh inactive, GPR7 antag 23, HCV core dimer inactive, DNA FID counter inactive, pCIP destab inactive, GPR7 antag conf inactive and MCHR1 antag 44.
`CCc1ccc(N/C(=N/c2nc(C)cc(C)n2)NC(C)=O)cc1` gave NS3 helicase inh inactive, GPR7 antag inactive, HCV core dimer inactive, DNA FID counter inactive and pCIP destab inactive.
`c1ccc(CN(Cc2ccccc2)c2nn[nH]n2)cc1` gave NS3 helicase inh inactive, GPR7 antag inactive, HCV core dimer inactive, DNA FID counter inactive and pCIP destab inactive.
